Each structure is given as a SMILES string. pIC50: −log10 of the molar value. Calls of active or inactive are those of the source. No cut-off for these calls is given here.

Data set [1] has as its target Ryanodine receptor 2 (Mus musculus) (UniProt E9Q401). The data set can be described thus: Inhibition of RyR2 in Casq2 gene knockout mouse cardiomyocytes assessed as reduction in calcium sparks frequency at 25 uM incubated for 60 mins. The format is cell-based. The following applies: Cardiomyocyte. In a few lines:
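Isolated ventricular cardiomyocytes were permeabilized with saponin, which opens the sarcolemma but leaves the SR membrane intact. Cells were incubated with 25 μM compound or DMSO vehicle for 60 min (extended from the 10 min screen). RyR2 activity was read as the frequency of Ca2+ sparks relative to vehicle. Statistics were one-way ANOVA with Tukey's post hoc test.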

Data set [2] has the same target. The data set can be described thus: Inhibition of RyR2 in Casq2 gene knockout mouse cardiomyocytes assessed as reduction in calcium sparks frequency at 25 uM incubated for 10 mins. The data set is classed as cell-based. The following applies: Cardiomyocyte. In a few lines:
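Isolated ventricular cardiomyocytes permeabilized with saponin, which opens the sarcolemma but leaves the SR membrane intact. Cells incubated 10 min with 25 μM compound or DMSO vehicle. RyR2 activity read as spontaneous Ca2+ spark frequency and compared to vehicle; statistics by one-way ANOVA with Tukey's posthoc test.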

A short description of data set [3]: Kinetic solubility of the compound in phosphate buffer at pH 7.4 at 25 uM incubated for 2 hrs by nephelometry. The data set is classed as physicochemical. The following applies: pH 7.4, 2 h.
A short description of data set [4]: Kinetic solubility of the compound in Hanks Bile Salt Solution at 25 uM incubated for 2 hrs by nephelometry. The data set is classed as ADME.
A further data set deals with Ryanodine receptor 2 (Mus musculus, UniProt E9Q401). The data set can be described thus: Inhibition of RyR2 in Casq2 gene knockout mouse cardiomyocytes assessed as reduction in calcium sparks frequency incubated for 30 mins. The data set is classed as cell-based, Cardiomyocyte. In a few lines:
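Saponin-permeabilized isolated ventricular cardiomyocytes (sarcolemma opened, SR membrane intact) incubated 30 min with compound across a concentration range for concentration-response curves. Read-out is frequency of spontaneous Ca2+ sparks, used as a measure of RyR2 activity. DMSO served as vehicle.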

Sequence of Ryanodine receptor 2 (Mus musculus) (E9Q401 whole entry): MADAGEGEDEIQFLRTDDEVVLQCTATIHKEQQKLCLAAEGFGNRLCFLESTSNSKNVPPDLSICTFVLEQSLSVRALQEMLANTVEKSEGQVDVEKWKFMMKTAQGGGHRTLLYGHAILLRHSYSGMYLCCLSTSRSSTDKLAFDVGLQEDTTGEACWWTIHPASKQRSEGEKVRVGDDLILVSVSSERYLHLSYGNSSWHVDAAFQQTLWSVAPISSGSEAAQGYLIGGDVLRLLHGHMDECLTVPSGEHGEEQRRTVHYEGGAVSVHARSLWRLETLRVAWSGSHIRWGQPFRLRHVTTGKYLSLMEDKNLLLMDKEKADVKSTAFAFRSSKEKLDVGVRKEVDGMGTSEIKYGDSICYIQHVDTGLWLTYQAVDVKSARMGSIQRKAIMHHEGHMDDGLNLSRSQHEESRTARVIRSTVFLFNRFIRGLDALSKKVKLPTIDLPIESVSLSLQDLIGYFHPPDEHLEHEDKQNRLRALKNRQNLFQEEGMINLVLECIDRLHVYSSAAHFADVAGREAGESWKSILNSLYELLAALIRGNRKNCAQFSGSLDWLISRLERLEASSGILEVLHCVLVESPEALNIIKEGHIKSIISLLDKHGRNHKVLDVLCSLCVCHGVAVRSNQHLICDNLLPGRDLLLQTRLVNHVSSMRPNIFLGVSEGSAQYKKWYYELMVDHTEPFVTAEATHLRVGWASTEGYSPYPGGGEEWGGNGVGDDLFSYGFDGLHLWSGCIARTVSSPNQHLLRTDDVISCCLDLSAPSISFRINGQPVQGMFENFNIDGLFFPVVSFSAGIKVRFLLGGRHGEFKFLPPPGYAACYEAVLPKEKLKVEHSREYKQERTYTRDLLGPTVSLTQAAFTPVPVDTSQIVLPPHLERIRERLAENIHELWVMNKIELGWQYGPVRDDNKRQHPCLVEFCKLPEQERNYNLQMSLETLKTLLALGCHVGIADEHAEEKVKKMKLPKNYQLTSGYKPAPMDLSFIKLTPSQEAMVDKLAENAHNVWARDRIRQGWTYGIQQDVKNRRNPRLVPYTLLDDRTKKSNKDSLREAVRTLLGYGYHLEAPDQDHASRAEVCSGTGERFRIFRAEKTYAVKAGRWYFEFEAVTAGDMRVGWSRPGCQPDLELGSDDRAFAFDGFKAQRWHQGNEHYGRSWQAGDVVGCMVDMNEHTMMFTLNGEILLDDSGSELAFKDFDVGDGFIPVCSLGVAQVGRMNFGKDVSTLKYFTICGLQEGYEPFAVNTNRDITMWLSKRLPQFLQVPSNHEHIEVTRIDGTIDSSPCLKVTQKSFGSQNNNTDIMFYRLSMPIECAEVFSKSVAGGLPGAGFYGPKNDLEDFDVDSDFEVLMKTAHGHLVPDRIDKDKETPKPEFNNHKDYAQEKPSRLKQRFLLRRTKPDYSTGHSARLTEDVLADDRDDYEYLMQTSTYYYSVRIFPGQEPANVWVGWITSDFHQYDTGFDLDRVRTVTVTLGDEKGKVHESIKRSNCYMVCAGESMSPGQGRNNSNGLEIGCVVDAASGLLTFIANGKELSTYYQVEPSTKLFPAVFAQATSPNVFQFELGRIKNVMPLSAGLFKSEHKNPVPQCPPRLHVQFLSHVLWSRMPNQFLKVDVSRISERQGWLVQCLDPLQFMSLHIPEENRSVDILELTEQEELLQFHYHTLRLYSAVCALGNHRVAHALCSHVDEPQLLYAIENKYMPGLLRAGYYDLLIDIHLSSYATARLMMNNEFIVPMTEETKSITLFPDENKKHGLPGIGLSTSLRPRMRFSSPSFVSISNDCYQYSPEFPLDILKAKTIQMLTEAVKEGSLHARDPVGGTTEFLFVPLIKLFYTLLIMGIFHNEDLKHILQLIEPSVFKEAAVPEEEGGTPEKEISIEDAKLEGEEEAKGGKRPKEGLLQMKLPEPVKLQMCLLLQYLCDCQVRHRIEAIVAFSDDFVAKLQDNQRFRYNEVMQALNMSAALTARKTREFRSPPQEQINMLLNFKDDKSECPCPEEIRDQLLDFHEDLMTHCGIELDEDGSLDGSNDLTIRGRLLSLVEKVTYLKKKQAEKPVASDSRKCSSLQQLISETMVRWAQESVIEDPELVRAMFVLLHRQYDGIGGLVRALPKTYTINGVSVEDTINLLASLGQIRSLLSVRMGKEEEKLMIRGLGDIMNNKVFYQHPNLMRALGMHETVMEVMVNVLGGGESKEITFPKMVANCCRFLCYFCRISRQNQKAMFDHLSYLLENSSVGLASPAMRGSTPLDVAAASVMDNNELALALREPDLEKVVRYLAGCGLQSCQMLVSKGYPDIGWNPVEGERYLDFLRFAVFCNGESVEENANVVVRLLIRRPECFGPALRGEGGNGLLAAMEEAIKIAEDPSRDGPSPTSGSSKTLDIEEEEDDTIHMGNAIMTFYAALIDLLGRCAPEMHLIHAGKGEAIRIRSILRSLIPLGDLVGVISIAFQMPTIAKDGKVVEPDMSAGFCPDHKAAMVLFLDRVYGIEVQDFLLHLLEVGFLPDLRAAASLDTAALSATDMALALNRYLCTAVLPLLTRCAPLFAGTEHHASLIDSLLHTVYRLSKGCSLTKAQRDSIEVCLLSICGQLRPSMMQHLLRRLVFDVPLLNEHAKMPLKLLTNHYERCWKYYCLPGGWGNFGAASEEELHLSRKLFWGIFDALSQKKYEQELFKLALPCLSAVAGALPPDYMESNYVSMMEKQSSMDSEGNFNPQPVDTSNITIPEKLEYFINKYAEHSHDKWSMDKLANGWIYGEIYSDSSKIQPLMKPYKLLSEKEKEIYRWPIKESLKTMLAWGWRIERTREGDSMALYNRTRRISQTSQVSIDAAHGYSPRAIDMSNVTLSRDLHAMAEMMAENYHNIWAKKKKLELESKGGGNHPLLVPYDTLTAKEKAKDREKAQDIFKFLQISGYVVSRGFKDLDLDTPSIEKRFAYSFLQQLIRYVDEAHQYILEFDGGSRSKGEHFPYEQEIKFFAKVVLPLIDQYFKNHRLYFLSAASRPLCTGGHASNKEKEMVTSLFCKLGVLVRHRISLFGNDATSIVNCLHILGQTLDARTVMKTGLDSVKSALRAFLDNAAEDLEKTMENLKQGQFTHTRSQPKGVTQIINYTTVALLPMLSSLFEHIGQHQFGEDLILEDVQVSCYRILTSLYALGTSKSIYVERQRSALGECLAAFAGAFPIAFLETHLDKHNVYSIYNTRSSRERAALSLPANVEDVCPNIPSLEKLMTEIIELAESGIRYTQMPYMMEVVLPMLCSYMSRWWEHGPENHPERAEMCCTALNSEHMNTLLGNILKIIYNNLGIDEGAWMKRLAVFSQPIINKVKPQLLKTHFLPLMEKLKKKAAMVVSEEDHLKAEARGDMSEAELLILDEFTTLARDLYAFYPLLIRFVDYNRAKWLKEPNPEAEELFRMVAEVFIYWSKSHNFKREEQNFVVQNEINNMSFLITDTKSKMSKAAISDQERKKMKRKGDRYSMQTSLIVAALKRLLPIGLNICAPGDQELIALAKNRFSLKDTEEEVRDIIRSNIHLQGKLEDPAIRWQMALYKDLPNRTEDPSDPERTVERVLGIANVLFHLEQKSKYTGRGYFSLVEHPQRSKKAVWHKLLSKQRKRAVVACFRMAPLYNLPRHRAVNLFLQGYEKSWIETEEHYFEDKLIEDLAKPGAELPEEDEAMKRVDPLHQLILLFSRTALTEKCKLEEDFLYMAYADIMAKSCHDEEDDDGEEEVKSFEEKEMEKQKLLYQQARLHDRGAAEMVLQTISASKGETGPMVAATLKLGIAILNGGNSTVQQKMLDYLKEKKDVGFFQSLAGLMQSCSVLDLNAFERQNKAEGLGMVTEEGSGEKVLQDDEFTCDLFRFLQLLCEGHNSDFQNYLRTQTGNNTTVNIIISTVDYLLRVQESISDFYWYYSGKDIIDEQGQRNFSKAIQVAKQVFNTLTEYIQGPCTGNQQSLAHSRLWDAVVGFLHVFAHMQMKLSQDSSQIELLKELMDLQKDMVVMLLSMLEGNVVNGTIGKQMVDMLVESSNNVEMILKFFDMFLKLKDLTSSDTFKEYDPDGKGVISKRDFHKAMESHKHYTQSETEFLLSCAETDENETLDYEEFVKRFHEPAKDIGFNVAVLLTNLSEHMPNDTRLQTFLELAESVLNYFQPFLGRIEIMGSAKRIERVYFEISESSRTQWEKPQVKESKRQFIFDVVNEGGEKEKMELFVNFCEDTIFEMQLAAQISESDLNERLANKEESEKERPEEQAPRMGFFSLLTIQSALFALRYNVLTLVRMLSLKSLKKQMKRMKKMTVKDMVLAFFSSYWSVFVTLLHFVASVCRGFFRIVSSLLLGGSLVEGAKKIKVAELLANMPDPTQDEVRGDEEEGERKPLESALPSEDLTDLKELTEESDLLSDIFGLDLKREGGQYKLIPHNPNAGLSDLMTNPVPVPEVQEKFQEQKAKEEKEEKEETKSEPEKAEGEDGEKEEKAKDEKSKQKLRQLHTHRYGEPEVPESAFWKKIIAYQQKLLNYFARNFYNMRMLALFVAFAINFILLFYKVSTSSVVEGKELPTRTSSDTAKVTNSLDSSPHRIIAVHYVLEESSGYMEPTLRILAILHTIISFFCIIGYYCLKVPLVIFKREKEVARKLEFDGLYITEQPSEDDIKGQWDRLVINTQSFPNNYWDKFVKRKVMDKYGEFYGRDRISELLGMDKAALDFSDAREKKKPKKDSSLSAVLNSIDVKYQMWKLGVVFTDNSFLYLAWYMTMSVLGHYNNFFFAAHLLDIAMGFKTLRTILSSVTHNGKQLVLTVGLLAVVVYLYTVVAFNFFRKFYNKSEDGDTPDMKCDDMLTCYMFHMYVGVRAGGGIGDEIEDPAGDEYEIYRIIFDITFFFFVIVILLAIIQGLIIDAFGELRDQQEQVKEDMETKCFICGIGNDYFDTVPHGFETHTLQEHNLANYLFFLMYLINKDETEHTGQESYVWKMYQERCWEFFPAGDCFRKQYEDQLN
Sequence of Ryanodine receptor 2 (E9Q401 whole entry): as above

On to `CCCCC[C@H](OC(=O)[C@@H](C)N(C)C(=O)[C@H](CCCCC)OC(=O)[C@@H](C)N(C)C(=O)OC(C)(C)C)C(=O)OCc1ccccc1`, for which the inhibition entry in data set [1] was “inactive”.

Regarding `CCCCC[C@H]1OC(=O)[C@H](C)N(C)C1=O`, in data set [2], the inhibition entry was “inactive”. Further, the Kinetic_solubility entry in data set [3] and in data set [4] was “Soluble” in each case.

What is called pIC50 is −log10 of the IC50, conventionally taken in molar units. For `CCCCC[C@@H]1OC(=O)[C@@H](C)N(C)C(=O)[C@H](CCCCC)OC(=O)[C@@H](C)N(C)C(=O)[C@H](CCCCC)OC(=O)[C@@H](C)N(C)C1=O`, in data set [2], the inhibition entry is “Active”. Moreover, the Kinetic_solubility result in data set [3] and in data set [4] was “Soluble” in each case. Besides, the pIC50 at Ryanodine receptor 2 is 5.41.

With `CCCCC[C@@H]1OC(=O)[C@@H](C)N(C)C(=O)[C@H](CCCCC)OC(=O)[C@@H](C)N(C)C(=O)[C@H](CCCCC)OC(=O)[C@@H](C)N(C)C(=O)[C@H](CCCCC)OC(=O)[C@@H](C)N(C)C(=O)[C@H](CCCCC)OC(=O)[C@@H](C)N(C)C(=O)[C@H](CCCCC)OC(=O)[C@@H](C)N(C)C1=O`, the inhibition entry in data set [2] is “inactive”. Also, the Kinetic_solubility result in data set [3] and in data set [4] was “Soluble” throughout.

With `CCCCC[C@@H]1OC(=O)[C@@H](C)N(C)C(=O)[C@H](CCCCC)OC(=O)[C@@H](C)N(C)C(=O)[C@H](CCCCC)OC(=O)[C@@H](C)N(C)C(=O)[C@H](CCCCC)OC(=O)[C@@H](C)N(C)C(=O)[C@H](CCCCC)OC(=O)[C@@H](C)N(C)C1=O`, the inhibition entry in data set [2] and in data set [1] was “inactive” each time. In addition, the Kinetic_solubility result in data set [3] and in data set [4] was “Soluble” throughout.

Regarding `CCCCC[C@@H]1OC(=O)[C@@H](C)N(C)C(=O)[C@H](CCCCC)OC(=O)[C@@H](C)N(C)C(=O)[C@H](CCCCC)OC(=O)[C@@H](C)N(C)C(=O)[C@H](CCCCC)OC(=O)[C@@H](C)N(C)C1=O`, the inhibition result in data set [2] is “Active”. For the same molecule, the Kinetic_solubility entry in data set [3] and in data set [4] was “Soluble” in each case. Also, the pIC50 at Ryanodine receptor 2 was 5.72.

For the molecule `CCCCC[C@@H]1OC(=O)[C@@H](C)N(C)C(=O)[C@H](CCCCC)OC(=O)[C@@H](C)N(C)C1=O`, the inhibition entry in data set [2] and in data set [1] was “inactive” each time. Besides, the Kinetic_solubility result in data set [3] and in data set [4] was “Soluble” each time.

The values above are taken from ChEMBL document CHEMBL5226356, “Ring Size as an Independent Variable in Cyclooligomeric Depsipeptide Antiarrhythmic Activity” (ACS Med Chem Lett, 2021).
